Experimental data published in ChEMBL document CHEMBL4251648, “Synthesis and bioevaluation and doking study of 1H-pyrrolo[2,3-b]pyridine derivatives bearing aromatic hydrazone moiety as c-Met inhibitors” (Eur J Med Chem, 2018).

Columns and labels:
PC-3 = test: Antiproliferative activity against human PC3 cells after 72 hrs by MTT assay; format: functional, cell-based
Outline: (§1)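 Cells grown in MEM with 10% FBS. About 4×10³ cells per well, pre-incubated 24 h at 37°C in 5% CO₂. Compound added at final concentrations, then 72 h. MTT added at 5 µg/mL final for 4 h at 37°C. Tested three times; IC50 taken as the average of […] determinations.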

A549 = test: Antiproliferative activity against human A549 cells after 72 hrs by MTT assay; format: functional, cell-based; outline: as §1
HepG2 = test: Antiproliferative activity against human HepG2 cells after 72 hrs by MTT assay; format: functional, cell-based
Outline: as §1, with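 “37°C. Formazan dissolved in DMSO and read at 492 nm against 630 nm reference.” for “37°C.”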

MCF7 = test: Antiproliferative activity against human MCF7 cells after 72 hrs by MTT assay; format: functional, cell-based; outline: as §1
[1] = biological target: T1, Receptor-type tyrosine-protein kinase FLT3 (Homo sapiens, UniProt P36888); test: Inhibition of FLT3 (unknown origin)
T1 sequence (P36888 whole entry): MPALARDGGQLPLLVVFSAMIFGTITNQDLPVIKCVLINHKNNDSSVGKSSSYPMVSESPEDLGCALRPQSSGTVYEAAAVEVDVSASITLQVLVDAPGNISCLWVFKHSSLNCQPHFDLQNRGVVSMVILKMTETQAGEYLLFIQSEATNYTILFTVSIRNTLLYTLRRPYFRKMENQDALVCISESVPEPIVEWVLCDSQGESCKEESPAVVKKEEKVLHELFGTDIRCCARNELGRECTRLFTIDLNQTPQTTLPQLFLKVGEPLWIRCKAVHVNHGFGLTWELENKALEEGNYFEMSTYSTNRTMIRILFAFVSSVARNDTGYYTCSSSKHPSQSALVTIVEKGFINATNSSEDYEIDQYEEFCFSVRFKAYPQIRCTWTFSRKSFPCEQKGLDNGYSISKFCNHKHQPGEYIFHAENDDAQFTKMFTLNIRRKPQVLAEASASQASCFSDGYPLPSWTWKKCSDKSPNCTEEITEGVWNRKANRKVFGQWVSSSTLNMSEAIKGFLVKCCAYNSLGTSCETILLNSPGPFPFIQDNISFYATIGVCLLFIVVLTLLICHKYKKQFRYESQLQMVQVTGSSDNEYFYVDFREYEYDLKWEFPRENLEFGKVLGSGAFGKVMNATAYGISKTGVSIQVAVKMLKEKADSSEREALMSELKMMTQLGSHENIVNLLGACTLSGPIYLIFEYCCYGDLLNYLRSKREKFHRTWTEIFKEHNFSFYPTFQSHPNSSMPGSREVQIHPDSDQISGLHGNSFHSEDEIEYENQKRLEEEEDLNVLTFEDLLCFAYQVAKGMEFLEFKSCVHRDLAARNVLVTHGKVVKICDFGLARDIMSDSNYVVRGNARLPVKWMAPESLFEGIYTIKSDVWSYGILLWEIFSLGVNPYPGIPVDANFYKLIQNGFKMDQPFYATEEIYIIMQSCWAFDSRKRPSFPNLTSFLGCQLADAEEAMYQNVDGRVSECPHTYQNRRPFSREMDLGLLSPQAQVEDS

[2] = biological target: Vascular endothelial growth factor receptor 2 (Homo sapiens, UniProt P35968); test: Inhibition of VEGFR2 (unknown origin)
Sequence of Vascular endothelial growth factor receptor 2 (P35968 whole entry): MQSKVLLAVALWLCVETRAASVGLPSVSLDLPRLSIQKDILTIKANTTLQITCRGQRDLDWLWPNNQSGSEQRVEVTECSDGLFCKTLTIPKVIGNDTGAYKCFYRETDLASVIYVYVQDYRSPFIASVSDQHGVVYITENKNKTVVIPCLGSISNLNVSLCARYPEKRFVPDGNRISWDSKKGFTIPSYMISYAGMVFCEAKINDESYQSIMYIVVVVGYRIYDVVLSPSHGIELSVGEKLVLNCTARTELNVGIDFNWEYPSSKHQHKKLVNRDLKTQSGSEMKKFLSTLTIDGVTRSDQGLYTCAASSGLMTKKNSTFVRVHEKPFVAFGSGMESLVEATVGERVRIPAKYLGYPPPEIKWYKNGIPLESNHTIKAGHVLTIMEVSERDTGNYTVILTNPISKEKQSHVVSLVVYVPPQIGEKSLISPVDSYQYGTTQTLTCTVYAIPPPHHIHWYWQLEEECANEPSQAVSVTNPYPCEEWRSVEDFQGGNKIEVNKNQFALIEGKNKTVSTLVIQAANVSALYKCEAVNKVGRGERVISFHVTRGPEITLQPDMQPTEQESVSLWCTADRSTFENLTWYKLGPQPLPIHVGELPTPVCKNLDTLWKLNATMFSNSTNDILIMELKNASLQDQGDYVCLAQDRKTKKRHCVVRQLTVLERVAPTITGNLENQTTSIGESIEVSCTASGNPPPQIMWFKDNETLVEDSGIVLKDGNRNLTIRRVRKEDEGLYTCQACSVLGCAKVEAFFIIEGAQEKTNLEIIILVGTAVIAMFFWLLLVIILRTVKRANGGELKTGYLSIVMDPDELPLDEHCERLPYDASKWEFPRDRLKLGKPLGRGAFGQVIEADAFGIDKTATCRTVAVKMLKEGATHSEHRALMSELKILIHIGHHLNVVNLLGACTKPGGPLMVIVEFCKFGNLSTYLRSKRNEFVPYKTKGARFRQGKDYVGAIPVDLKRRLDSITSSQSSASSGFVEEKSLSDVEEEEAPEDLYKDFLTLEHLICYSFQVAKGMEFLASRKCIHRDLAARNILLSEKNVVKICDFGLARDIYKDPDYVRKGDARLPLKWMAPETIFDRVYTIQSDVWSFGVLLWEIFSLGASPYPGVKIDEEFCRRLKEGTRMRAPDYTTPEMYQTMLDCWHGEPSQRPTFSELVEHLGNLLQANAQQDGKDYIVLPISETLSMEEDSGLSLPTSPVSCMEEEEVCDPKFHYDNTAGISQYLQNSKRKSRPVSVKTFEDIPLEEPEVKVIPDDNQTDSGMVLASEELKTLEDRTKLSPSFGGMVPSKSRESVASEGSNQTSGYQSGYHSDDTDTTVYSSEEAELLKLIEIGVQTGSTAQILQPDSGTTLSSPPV

[3] = biological target: Hepatocyte growth factor receptor (Homo sapiens, UniProt P08581); test: Inhibition of c-Met (unknown origin) using FAM-labeled peptide substrate after 10 mins by mobility shift assay
Sequence of Hepatocyte growth factor receptor (P08581 whole entry): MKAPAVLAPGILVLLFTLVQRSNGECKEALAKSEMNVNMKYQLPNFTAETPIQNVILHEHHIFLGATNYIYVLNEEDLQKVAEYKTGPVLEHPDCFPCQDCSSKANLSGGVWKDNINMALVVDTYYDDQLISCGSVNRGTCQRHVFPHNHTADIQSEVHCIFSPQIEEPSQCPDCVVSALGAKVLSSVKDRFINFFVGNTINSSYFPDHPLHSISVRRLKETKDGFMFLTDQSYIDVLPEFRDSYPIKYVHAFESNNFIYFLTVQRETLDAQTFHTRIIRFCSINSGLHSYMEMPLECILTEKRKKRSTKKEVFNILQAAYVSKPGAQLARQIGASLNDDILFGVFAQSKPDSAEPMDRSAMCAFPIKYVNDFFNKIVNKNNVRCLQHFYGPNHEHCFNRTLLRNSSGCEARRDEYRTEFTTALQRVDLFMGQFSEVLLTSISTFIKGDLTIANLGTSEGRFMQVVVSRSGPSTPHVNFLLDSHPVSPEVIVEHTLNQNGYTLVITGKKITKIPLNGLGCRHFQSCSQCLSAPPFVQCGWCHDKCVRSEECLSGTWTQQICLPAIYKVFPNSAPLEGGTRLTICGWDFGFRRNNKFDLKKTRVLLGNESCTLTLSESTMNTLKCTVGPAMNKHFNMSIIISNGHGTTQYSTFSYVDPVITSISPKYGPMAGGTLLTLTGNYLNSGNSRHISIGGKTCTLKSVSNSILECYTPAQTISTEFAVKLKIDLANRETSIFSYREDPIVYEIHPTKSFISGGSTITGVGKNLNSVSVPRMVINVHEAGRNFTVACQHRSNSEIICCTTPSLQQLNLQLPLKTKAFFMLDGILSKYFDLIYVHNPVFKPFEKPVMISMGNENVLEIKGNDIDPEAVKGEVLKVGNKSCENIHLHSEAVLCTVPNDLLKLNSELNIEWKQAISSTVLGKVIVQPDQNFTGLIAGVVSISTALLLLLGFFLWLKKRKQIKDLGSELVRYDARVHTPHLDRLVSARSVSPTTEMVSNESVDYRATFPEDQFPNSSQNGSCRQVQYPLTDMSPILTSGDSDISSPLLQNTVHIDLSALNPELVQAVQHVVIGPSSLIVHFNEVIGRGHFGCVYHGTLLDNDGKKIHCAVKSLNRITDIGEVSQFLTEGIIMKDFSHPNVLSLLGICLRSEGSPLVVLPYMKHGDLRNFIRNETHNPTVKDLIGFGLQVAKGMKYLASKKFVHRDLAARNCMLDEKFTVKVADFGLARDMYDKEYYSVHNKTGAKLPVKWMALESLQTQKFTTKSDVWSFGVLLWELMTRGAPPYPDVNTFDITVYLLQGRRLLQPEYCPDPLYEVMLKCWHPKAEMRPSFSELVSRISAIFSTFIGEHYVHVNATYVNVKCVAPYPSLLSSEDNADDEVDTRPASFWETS

[4] = biological target: Epidermal growth factor receptor (Homo sapiens, UniProt P00533); test: Inhibition of EGFR (unknown origin)
Sequence of Epidermal growth factor receptor (P00533 whole entry): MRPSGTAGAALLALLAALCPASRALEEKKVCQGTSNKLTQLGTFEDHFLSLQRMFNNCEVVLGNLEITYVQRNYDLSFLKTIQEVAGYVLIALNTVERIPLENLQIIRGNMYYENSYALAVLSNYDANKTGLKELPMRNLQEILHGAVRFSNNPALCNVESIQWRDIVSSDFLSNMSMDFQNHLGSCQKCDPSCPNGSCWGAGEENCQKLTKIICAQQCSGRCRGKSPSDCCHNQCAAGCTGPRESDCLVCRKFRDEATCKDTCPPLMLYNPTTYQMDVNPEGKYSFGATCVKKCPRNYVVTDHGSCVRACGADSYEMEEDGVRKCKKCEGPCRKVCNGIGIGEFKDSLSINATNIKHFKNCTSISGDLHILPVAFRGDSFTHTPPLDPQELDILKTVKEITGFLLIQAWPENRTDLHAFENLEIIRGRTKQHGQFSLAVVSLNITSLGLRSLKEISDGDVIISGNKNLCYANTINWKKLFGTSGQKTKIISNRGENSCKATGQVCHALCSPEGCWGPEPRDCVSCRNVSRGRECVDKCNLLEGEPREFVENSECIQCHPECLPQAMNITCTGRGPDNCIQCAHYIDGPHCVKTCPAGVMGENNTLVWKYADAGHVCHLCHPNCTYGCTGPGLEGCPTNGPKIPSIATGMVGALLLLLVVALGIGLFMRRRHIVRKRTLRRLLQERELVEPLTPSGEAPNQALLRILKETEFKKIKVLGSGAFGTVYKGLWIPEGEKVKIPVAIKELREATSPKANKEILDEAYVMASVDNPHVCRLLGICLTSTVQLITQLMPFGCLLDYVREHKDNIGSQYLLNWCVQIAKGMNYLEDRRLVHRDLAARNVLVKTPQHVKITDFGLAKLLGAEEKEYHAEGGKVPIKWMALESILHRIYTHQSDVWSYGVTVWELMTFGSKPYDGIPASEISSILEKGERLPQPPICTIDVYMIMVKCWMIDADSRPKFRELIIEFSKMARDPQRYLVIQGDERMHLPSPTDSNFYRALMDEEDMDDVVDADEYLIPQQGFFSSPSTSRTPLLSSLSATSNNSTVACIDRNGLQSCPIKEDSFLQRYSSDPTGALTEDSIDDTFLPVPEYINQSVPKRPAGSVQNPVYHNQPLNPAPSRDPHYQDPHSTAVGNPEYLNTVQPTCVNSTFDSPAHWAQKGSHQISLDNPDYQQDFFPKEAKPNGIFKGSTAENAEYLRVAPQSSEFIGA

[5] = Homo sapiens, A549, 72 h, read-out: IC50
[6] = Homo sapiens, MCF7, 72 h, read-out: IC50
[7] = Homo sapiens, PC-3, 72 h, read-out: IC50
[8] = Homo sapiens, HepG2, 72 h, read-out: IC50

| Structure (SMILES) | IC50 (A549; [5]) [µM] | IC50 (MCF7; [6]) [µM] | IC50 (PC-3; [7]) [µM] | IC50 (HepG2; [8]) [µM] | also measured |
| --- | --- | --- | --- | --- | --- |
| COc1cc(/C=N/NC(=O)Nc2ccc(Oc3ccnc4[nH]ccc34)c(F)c2)cc(OC)c1OC | 34.1 | 21.9 |  |  | IC50 (PC-3; pc-3): Not Active; IC50 (HepG2; hepg2): Not Active |
| CCN(CC)CCn1cccc1/C=N/NC(=O)Nc1ccc(Oc2ccnc3[nH]ccc23)cc1 | 3.57 |  | 1.37 | 5.88 |  |
| O=C(N/N=C/c1ccc(O)cc1)Nc1ccc(Oc2ccnc3[nH]ccc23)cc1 | 1.91 | 5.8 | 4.92 | 32.2 |  |
| O=C(N/N=C/c1cccn1CCCN1CCCC1)Nc1ccc(Oc2ccnc3[nH]ccc23)cc1 | 1.3 | 4.53 | 4.29 | 1.42 | IC50 [1]: 3.8 µM; IC50 [2]: 14.4 µM; IC50 [3]: 0.907 µM; IC50 [4]: 45 µM |
| O=C(N/N=C/c1ccc(Br)cc1)Nc1ccc(Oc2ccnc3[nH]ccc23)cc1 | 0.64 |  |  | 1 | IC50 (PC-3; pc-3): Not Active; IC50 (MCF7; mcf7): Not Active |
| CN(C)CCn1cccc1/C=N/NC(=O)Nc1ccc(Oc2ccnc3[nH]ccc23)cc1 |  |  | 3.93 |  | IC50 (A549; a549): Not Active; IC50 (HepG2; hepg2): Not Active |
| O=C(N/N=C/c1ccc(F)cc1)Nc1ccc(Oc2ccnc3[nH]ccc23)cc1 | 1.43 | 3.72 | 7.49 | 3.43 |  |
| COc1ccc(/C=N/NC(=O)Nc2ccc(Oc3ccnc4[nH]ccc34)cc2)cc1 | 4.3 |  |  | 9.74 | IC50 (PC-3; pc-3): Not Active; IC50 (MCF7; mcf7): Not Active |
| CN(C)CCCn1cccc1/C=N/NC(=O)Nc1ccc(Oc2ccnc3[nH]ccc23)cc1 | 2.66 | 9.14 | 5.15 | 4.19 |  |
| COc1ccc(/C=N/NC(=O)Nc2ccc(Oc3ccnc4[nH]ccc34)cc2)c(OC)c1OC | 3.34 |  | 27.6 | 2.96 | IC50 (MCF7; mcf7): Not Active |
| CC(C)(C)c1cc(/C=N/NC(=O)Nc2ccc(Oc3ccnc4[nH]ccc34)c(F)c2)cc(C(C)(C)C)c1O | 13.6 | 0.84 | 10.4 | 7.22 |  |
| O=C(N/N=C/c1cccc(Cl)c1Cl)Nc1ccc(Oc2ccnc3[nH]ccc23)c(F)c1 |  |  |  |  | IC50 (PC-3; pc-3): Not Active; IC50 (A549; a549): Not Active; IC50 (HepG2; hepg2): Not Active; IC50 (MCF7; mcf7): Not Active |
| O=C(N/N=C/c1cccc(Cl)c1Cl)Nc1ccc(Oc2ccnc3[nH]ccc23)cc1 |  |  |  |  | IC50 (PC-3; pc-3): Not Active; IC50 (A549; a549): Not Active; IC50 (HepG2; hepg2): Not Active; IC50 (MCF7; mcf7): Not Active |
| CN1CCN(CCCn2cccc2/C=N/NC(=O)Nc2ccc(Oc3ccnc4[nH]ccc34)c(F)c2)CC1 | 2.2 | 3.74 | 2.19 | 2.74 |  |
| O=C(N/N=C/c1ccccc1)Nc1ccc(Oc2ccnc3[nH]ccc23)cc1 | 17.2 | 1.51 | 10.2 | 0.75 |  |
| O=C(N/N=C/c1cccn1CCCN1CCCCC1)Nc1ccc(Oc2ccnc3[nH]ccc23)cc1 | 1.56 | 4.69 | 3.58 | 3.69 |  |
| COc1ccc(/C=N/NC(=O)Nc2ccc(Oc3ccnc4[nH]ccc34)c(F)c2)c(OC)c1OC | 1.45 | 0.134 | 8.97 | 2.99 |  |
| O=C(N/N=C/c1ccc(O)cc1O)Nc1ccc(Oc2ccnc3[nH]ccc23)c(F)c1 | 5.84 | 48 | 13 | 4.55 |  |
| O=C(N/N=C/c1cccc([N+](=O)[O-])c1)Nc1ccc(Oc2ccnc3[nH]ccc23)c(F)c1 | 3.64 |  | 5.14 | 5.18 | IC50 (MCF7; mcf7): Not Active |
| O=C(N/N=C/c1ccc(F)cc1Cl)Nc1ccc(Oc2ccnc3[nH]ccc23)c(F)c1 | 0.01 | 7.61 | 0.003 | 1.11 |  |

| Structure (SMILES) | IC50 (A549; [5]) [µM] | IC50 (MCF7; [6]) [µM] | IC50 (PC-3; [7]) [µM] | IC50 (HepG2; [8]) [µM] | also measured |
| --- | --- | --- | --- | --- | --- |
| CN(C)CCn1cccc1/C=N/NC(=O)Nc1ccc(Oc2ccnc3[nH]ccc23)c(F)c1 |  |  | 1.6 | 8.98 | IC50 (A549; a549): Not Active |
| O=C(N/N=C/c1ccc(Cl)c(Cl)c1)Nc1ccc(Oc2ccnc3[nH]ccc23)c(F)c1 | 2.65 | 0.998 | 14.1 | 3.7 |  |
| O=C(N/N=C/c1ccc([N+](=O)[O-])cc1)Nc1ccc(Oc2ccnc3[nH]ccc23)c(F)c1 | 0.02 | 4 | 0.15 | 3.03 |  |
| O=C(N/N=C/c1cccn1CCCN1CCCCC1)Nc1ccc(Oc2ccnc3[nH]ccc23)c(F)c1 | 2.85 | 4.84 | 2.84 | 2.84 |  |
| O=C(N/N=C/c1ccc([N+](=O)[O-])cc1)Nc1ccc(Oc2ccnc3[nH]ccc23)cc1 | 2.1 | 15.6 | 28.1 | 4.62 |  |
| O=C(N/N=C/c1cc(Br)c(O)c(Br)c1)Nc1ccc(Oc2ccnc3[nH]ccc23)c(F)c1 | 16.2 |  |  | 6.52 | IC50 (PC-3; pc-3): Not Active; IC50 (MCF7; mcf7): Not Active |
| COc1ccc(/C=N/NC(=O)Nc2ccc(Oc3ccnc4[nH]ccc34)c(F)c2)cc1 | 3.98 | 5.75 | 6.73 | 1.77 |  |
| O=C(N/N=C/c1cccc(Br)c1)Nc1ccc(Oc2ccnc3[nH]ccc23)c(F)c1 | 2.22 | 0.049 | 4.02 | 0.66 |  |
| O=C(N/N=C/c1ccccc1)Nc1ccc(Oc2ccnc3[nH]ccc23)c(F)c1 | 2.5 | 2.38 | 7.94 | 0.64 |  |
| O=C(N/N=C/c1ccc(O)c(Br)c1)Nc1ccc(Oc2ccnc3[nH]ccc23)c(F)c1 | 9.25 | 8.23 | 28.6 | 1.36 |  |
| CCN(CC)CCCn1cccc1/C=N/NC(=O)Nc1ccc(Oc2ccnc3[nH]ccc23)c(F)c1 | 1.21 | 3.39 | 2.95 | 2.14 |  |
| CN1CCN(CCCn2cccc2/C=N/NC(=O)Nc2ccc(Oc3ccnc4[nH]ccc34)cc2)CC1 | 1.64 | 4.28 | 3.74 | 2.76 |  |
| N#Cc1ccc(/C=N/NC(=O)Nc2ccc(Oc3ccnc4[nH]ccc34)c(F)c2)cc1 | 1.36 |  | 9.03 | 0.85 | IC50 (MCF7; mcf7): Not Active |
| O=C(N/N=C/c1cccn1CCN1CCOCC1)Nc1ccc(Oc2ccnc3[nH]ccc23)cc1 | 3.88 |  | 1.65 | 9.94 |  |
| O=C(N/N=C/c1ccc(O)cc1Br)Nc1ccc(Oc2ccnc3[nH]ccc23)cc1 | 5.08 |  |  |  | IC50 (PC-3; pc-3): Not Active; IC50 (MCF7; mcf7): Not Active |
| O=C(N/N=C/c1cccn1CCN1CCOCC1)Nc1ccc(Oc2ccnc3[nH]ccc23)c(F)c1 | 3.41 |  | 2.45 | 11.9 |  |
| O=C(N/N=C/c1ccc(F)cc1)Nc1ccc(Oc2ccnc3[nH]ccc23)c(F)c1 | 0.68 | 0.8 | 2.33 | 3.88 |  |
| O=C(N/N=C/c1cccn1CCCN1CCCC1)Nc1ccc(Oc2ccnc3[nH]ccc23)c(F)c1 | 2.01 | 4.58 | 3.58 | 3.5 |  |
| O=C(N/N=C/c1cccn1CCCN1CCOCC1)Nc1ccc(Oc2ccnc3[nH]ccc23)cc1 | 2.24 |  | 14.7 | 1.69 | IC50 (MCF7; mcf7): Not Active |
| O=C(N/N=C/c1ccc(O)cc1)Nc1ccc(Oc2ccnc3[nH]ccc23)c(F)c1 | 3.76 |  | 2.78 | 1.95 | IC50 (MCF7; mcf7): Not Active |
